# A selection: hits, their analogues and other compounds. The true share with any hit is near 3%.
# KLK7 zymogen act – activators of human kallikrein-7 zymogen; P49862; purified proKLK7, EDANS-DABCYL substrate fluorescence; 100% is mature enzyme control, 0% vehicle; activation, % at 7 µM; 0.9% of 370,000 active; AID 652039;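 active means activation above the mean of all tested compounds plus 3 SD, computed per campaign excluding outliers beyond control limits, cut at about 13% in these data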
# PLC-beta3 inh – PLC-beta3 (human) inhibition, primary screen; Purified PLC-beta3, fluorogenic substrate, fluorescence; AID 720704; inhibition, % at 12.2 µM; 0.18% of 370,000 active; in the data active means inhibition above about 11%
# DDE Tn7 FP inh – inhibitors of Tn7 peptide binding to human fibrin DD(E); P02675; inhibition, % at 8.3 µM; 0.13% of 370,000 active; AID 720508; FP displacement of FITC-Tn7 peptide from fibrin DD(E); 0% = median of compound wells per plate;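 active means inhibition above the mean of compounds falling within the control limits plus 3 SD of them, cut at about 14% in these data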
#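 assay system = human clot-derived fibrin DD(E) complex | quantity = Fibrin-DD(E) at 2 µM final | timing = 10 min preincubation, 3 h with tracer, room temperature | signal = fluorescence polarization | measure = percent inhibition | benchmarks = high control wells with 10 µM unlabelled Aha-Tn7 peptide (full inhibition) | replicates = singlicate testing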
# Tn6 DDE FP – inhibitors of Tn6 peptide binding to human fibrin DD(E) | Fibrin DD(E) TRITC-Tn6 fluorescence polarization displacement | inhibition, % at 8.3 µM | 0.21% of 370,000 active | AID 720509;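 active means inhibition above a per-campaign cutoff: mean of compounds within control limits plus 3 SD, cut at about 15% in these data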
# PLCg1 inh – blocks human PLC-gamma1 enzyme activity; inhibition, % at 12.2 µM; purified PLC-gamma1, fluorogenic substrate, fluorescence; 0.84% of 370,000 active; in the data active means inhibition above about 9.5%
# Target sequence (P19174 whole entry, looked up): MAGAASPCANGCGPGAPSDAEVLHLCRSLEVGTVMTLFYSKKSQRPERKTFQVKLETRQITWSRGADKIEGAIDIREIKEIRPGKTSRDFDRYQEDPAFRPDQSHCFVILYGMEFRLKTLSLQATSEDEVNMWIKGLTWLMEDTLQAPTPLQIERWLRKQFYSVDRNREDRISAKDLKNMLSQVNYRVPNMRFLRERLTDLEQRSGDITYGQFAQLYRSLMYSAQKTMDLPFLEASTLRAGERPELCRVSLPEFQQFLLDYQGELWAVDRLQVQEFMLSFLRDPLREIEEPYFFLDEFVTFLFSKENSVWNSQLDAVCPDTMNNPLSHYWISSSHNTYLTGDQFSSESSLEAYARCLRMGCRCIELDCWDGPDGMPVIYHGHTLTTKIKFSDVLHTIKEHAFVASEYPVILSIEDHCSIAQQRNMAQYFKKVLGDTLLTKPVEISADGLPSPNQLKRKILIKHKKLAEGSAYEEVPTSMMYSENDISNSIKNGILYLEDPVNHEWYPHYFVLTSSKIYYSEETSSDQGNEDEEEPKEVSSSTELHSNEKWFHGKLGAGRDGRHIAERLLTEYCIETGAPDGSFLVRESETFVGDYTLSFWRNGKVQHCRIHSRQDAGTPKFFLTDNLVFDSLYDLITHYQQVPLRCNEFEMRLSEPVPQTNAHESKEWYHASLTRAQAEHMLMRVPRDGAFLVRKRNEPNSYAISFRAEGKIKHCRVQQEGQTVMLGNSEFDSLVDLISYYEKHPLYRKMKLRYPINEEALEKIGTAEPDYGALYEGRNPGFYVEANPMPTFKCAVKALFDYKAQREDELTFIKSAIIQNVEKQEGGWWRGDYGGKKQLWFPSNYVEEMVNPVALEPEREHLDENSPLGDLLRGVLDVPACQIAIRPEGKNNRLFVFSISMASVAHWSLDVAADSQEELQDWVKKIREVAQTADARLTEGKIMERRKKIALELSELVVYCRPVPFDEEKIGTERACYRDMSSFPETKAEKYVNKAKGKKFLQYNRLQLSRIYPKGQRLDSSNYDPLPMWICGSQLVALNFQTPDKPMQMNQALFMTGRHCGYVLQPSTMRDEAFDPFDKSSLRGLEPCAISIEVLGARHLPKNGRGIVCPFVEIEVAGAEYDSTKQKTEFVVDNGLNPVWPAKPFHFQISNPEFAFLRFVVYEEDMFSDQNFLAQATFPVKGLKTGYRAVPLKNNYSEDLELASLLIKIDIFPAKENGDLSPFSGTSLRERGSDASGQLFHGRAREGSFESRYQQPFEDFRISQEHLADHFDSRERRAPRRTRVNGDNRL
# NRP1-CendR mod – alters CendR peptide binding to human NRP-1 | FAM-RPARPAR peptide binding to NRP-1, fluorescence polarization | 0.85% of 360,000 active | O14786 | inhibition, % at 25 µM | AID 602438;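 active means inhibition or corrected inhibition above about 18%, plus a signal ratio from 0.5 to 1.5, limit read from the data, passing the limit was not always enough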
# DDE Tn7 confirm – confirmation of inhibitors of Tn7 binding to human fibrin DD(E) | inhibition, % at 8.3 µM | shares compounds with DDE Tn7 FP inh | 5% of 460 active | FP displacement of TRITC-Tn7 peptide from DD(E); 0% set at plate's compound-well median;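 active means inhibition above the campaign cutoff, the mean of compounds within control limits plus 3 SD, cut at about 14% in these data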;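 further: displacers lower polarization since freed probe rises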
# Tn7 DDE ctr – counter-screen hit for Tn7 peptide-fibrin DD(E) binding disruption; shares compounds with DDE Tn7 FP inh; TRITC-Tn7 probe displacement, fluorescence polarization; inhibition, % at 8.3 µM; 3% of 460 active;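 active means inhibition above the cutoff, the mean of compounds lying between the control bounds plus 3 SD of those compounds, cut at about 17% in these data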
# A number is an active result; i = inactive; nt = not tested or not shown.
SMILES,KLK7 zymogen act,PLC-beta3 inh,DDE Tn7 FP inh,Tn6 DDE FP,PLCg1 inh,NRP1-CendR mod,DDE Tn7 confirm,Tn7 DDE ctr
COc1ccc(NS(=O)(=O)c2ccc3c(c2)NC(=O)C(C)S3)cc1 (configuration not stated),i,i,14,i,i,i,i,i
COC(=O)C[C@H]1CC[C@@H]2[C@H](COc3ccc(NC(=O)c4cnccn4)cc3C(=O)N2C)O1,i,i,i,i,i,nt,nt,nt
O=C(CSc1nnc(CNC(=O)c2ccco2)o1)Nc1cccc(Cl)c1,i,i,15.7,i,i,i,i,i
Cc1cccc(NC(=O)CSc2nnnn2-c2ccc3c(c2)OCCO3)n1,i,i,14.7,i,i,i,i,i
COc1ccc(C2CCC3(CCC(=O)N3CCO)CC2)cc1 (configuration not stated),i,i,i,i,i,nt,nt,nt
N#CC1=C(N)Oc2n[nH]c(-c3ccc(F)cc3)c2C1c1cccc(OC(=O)N2CCOCC2)c1 (configuration not stated),i,i,14.7,i,i,i,i,i
COc1ccc(C(=O)N2CCN(c3ccc(NC(=O)c4ccco4)cc3)CC2)cc1,i,i,14,i,i,i,i,i
C=CC[C@@H]1NN2C(=O)[C@@H](CCCC)[C@@H]3c4ccccc4C=NN3[C@@H]2c2ccccc21,i,i,i,i,i,nt,nt,nt
COc1cc(/C=N/NC(=O)Cn2cnc3ccccc3c2=O)ccc1O,i,i,i,i,i,i,nt,nt
COc1ccc(OC)c(S(=O)(=O)N2CCC(C(=O)N3CCN(C4CCCCC4)CC3)CC2)c1,i,i,i,i,i,nt,nt,nt
O=C(O)COc1ccc2oc3c(c2c1)CCCC3,i,i,i,i,i,i,nt,nt
CC(=O)Nc1ccc(S(=O)(=O)n2nc(-c3ccc(C)cc3)nc2N)cc1,i,i,14.0,i,i,i,i,i
O=C1C[C@H](c2ccc3ccccc3c2)N=C2N1/C(=C\c1ccccc1)[C@@H](c1ccccc1C(F)(F)F)N2Cc1ccc2c(c1)OCO2,nt,i,i,i,i,nt,nt,nt
C=CCOc1ccc(/C=C/C(=O)OCC(=O)NCCCc2ccccc2)cc1,i,i,13.8,i,i,i,i,i
CN(C)S(=O)(=O)c1ccc(C(=O)NCC(=O)N/N=C/c2cccs2)cc1,i,i,15,i,i,i,i,i
Cc1ccc(NC(=O)CS(=O)CC(=O)N(c2ccc(C)cc2)C(C)C(=O)NC2CCCCC2)cc1 (configuration not stated),i,i,14.8,i,i,i,i,i
N/C(=N\OC(=O)Cc1ccc(-c2ccccc2)cc1)c1cccc([N+](=O)[O-])c1,i,i,14.0,i,i,i,i,i
COC(=O)[C@]12C[C@H](CC(=O)NCC3CCCCC3)C(=O)N(Cc3ccco3)C1=C[C@H](COCc1ccccc1)O[C@@H]2C,i,i,i,i,i,nt,nt,nt
COc1ccc(CN2CCC[C@]3(N[C@H](c4ccc(C)cc4)[C@@H]4C(=O)N(C)C(=O)[C@@H]43)C2=O)cc1,i,i,i,i,i,i,nt,nt
COc1ccccc1N1CCN(C(=O)c2oc3ccc(F)cc3c2C)CC1,i,i,15.9,i,i,i,i,i
O=C(CNc1n[nH]c(=O)[nH]c1=O)N/N=C/c1ccccc1,i,i,15.3,i,i,nt,i,i
CC1(C)Cc2c(cnn2-c2ccccc2)C(NC(=O)CCCN2CCCCC2=O)C1 (configuration not stated),i,i,16,i,i,i,i,i
O=C(CSc1nnc(-c2cccnc2)n1Cc1ccco1)Nc1cc(Cl)ccc1F,i,i,i,i,i,nt,nt,nt
CCOC(=O)[C@@]12CCCC3=C1N(CCC3)C(=O)[C@H]2CC(=O)NCCCOC,i,i,i,i,i,nt,nt,nt
COc1ccc([C@H]2CC(=O)C=C(c3ccc(Cl)c(F)c3)C2)cc1,i,i,13.9,i,i,i,i,i
SMILES,KLK7 zymogen act,PLC-beta3 inh,DDE Tn7 FP inh,Tn6 DDE FP,PLCg1 inh,NRP1-CendR mod,DDE Tn7 confirm,Tn7 DDE ctr
C=C(C)Cn1c(SCC(=O)O)nnc1-c1ccc(C(C)(C)C)cc1,i,i,i,i,i,i,nt,nt
O=C(Cn1nnc(-c2ccc(F)cc2)n1)Nc1ccc2c(c1)OCCO2,i,i,15.3,i,i,i,i,i
COc1ccc(-c2csc(C(O)c3ccccc3)n2)cc1 (configuration not stated),i,i,i,i,i,i,nt,nt
O=C(Cn1nc(C(=O)O)c2ccccc2c1=O)Nc1cc(C(F)(F)F)ccc1-n1cncn1,i,i,15.3,i,i,i,i,i
COc1ccccc1-c1ccccc1C1=CC(=O)CC(C)(C)C1=O,i,i,13.8,i,i,i,i,i
Cc1c(NS(=O)(=O)c2cc([N+](=O)[O-])ccc2Cl)c(=O)n(-c2ccccc2)n1C,i,i,14.1,i,i,i,i,i
Cc1ccc2nc(-c3ccccc3)c(Cc3ccccc3C(F)(F)F)n2c1,i,i,15.6,i,i,i,i,i
O=c1ccc(-c2ccc(S(=O)(=O)N3CCCCC3)o2)n[nH]1,i,i,13.8,i,i,i,i,i
COc1cccc(N2C(N)=NC(N)=NC2(C)C)c1,i,i,i,i,i,i,nt,nt
Nc1cc(N2CCCCC2)c([N+](=O)[O-])cc1Cl,i,i,13.9,i,i,i,i,i
COc1ccc(CNC(=O)c2cc(-c3ccccc3)c(N3CCOCC3)s2)cc1OC,i,i,i,i,i,nt,nt,nt
COc1ccc(NC(=S)Nc2cc(C)[nH]n2)cc1Cl,i,i,i,i,i,i,nt,nt
NC(=O)CC(NC(=O)Cc1ccc(Cl)cc1)c1ccc(NC2CCCC2)c([N+](=O)[O-])c1 (configuration not stated),i,i,14.0,i,i,i,i,i
COc1ccccc1OCC(=O)N1CCN(c2ccccc2OC)CC1,i,i,19.3,i,i,i,i,i
CC1CCN(CC(O)COCCC23CC4CC(CC(C4)C2)C3)CC1 (configuration not stated),i,i,14.9,i,i,i,i,i
COc1ccc(CNC(=O)c2sc3nc(C)c(Cl)c(C)c3c2N)cc1,i,i,i,i,i,nt,nt,nt
Cc1ccc(Cn2cc(CN3[C@H](Cc4ccccc4)COc4cc(Br)ccc4S3(=O)=O)nn2)cc1,i,i,i,i,i,nt,nt,nt
O=C(CCS(=O)(=O)c1ccccc1)Nc1ccc(F)cc1F,i,i,i,i,i,nt,nt,nt
NS(=O)(=O)c1ccc(CCNc2nn3c(-c4ccc(F)c(Cl)c4)cnc3s2)cc1,i,i,14.0,i,i,i,i,i
Cc1ccc(CNC2CCC23CCC(c2ccccc2)CC3)o1 (configuration not stated),nt,i,i,i,i,nt,nt,nt

# Assay outcomes as filed in PubChem BioAssay.
